Reference: ChEMBL document CHEMBL4513216, “Probing the Open Global Health Chemical Diversity Library for Multistage-Active Starting Points for Next-Generation Antimalarials” (ACS Infect Dis, 2020)

Assay: Toxicity liver stage against HepG2, at 10uM
Assay type: cell-based
Parameters: test concentration 10 uM, cell line HepG2-A16-CD81EGFP
Conditions: human, HepG2-A16-CD81EGFP cells; read-out: INHIBITION
In short: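 Uninfected HepG2-A16-CD81EGFP cells, 3 × 10^3 per well, 1536-well, plated on prespotted compound at 10 μM final, parasite-free screening media added to match infected plates; puromycin 10 μM positive, DMSO 0.5% negative; run in parallel with 48 h PbLuc assay at 37 °C, 5% CO2; viability by CellTiter-Glo luminescence, normalized to controls.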

SMILES | cytotoxicity at 10 µM
COc1ccc(-c2csc3c2c(N)nc(=O)n3CCCN(C)C)cc1 | -54%
O=C(CN1C(=O)CCC1=O)N1CCOCC1 | 2.48%
COc1ncc(C(=O)NCc2ccc(Br)cc2)cn1 | 48.6%
O=C(Nc1cnccn1)[C@H]1C[C@H]2OCC[C@H]2N(c2ncc(F)cn2)C1 | 16.4%
CC(C)N1CCC(c2ccnc3c(C(=O)N4CCCC4)ncn23)CC1 | -5.49%
O=C(c1cnccn1)N1CCn2cnc(COCC3CC3)c2C1 | 7.14%
O=C1CC(c2cccs2)Cc2[nH]c(=O)c(C(=O)NC3CCCC3)cc21 (centres undefined) | 80.5%
Cc1oc(-c2nc(C#N)c(NC(C)C)o2)cc1S(=O)(=O)N1CCCCC1 | 4.28%
Cc1cccc2c1cnn2CCCNC(=O)CCCC(=O)O | -11.1%
Cc1cc(-c2cnc(N3CCC(O)CC3)nc2C(C)C)on1 | 66.4%
Cc1nc(O)c2c(n1)CCN(Cc1cc(C)sc1C)CC2 | -9%
Cn1nc(C2CCNCC2)c2c(C(=O)NC3CC3)cc(C3CC3)nc21 | 16.2%
CN1CCN(C(=O)c2cn(-c3ccc(C(F)(F)F)cn3)nn2)CC1 | -63%
Cc1ccc(OCC(=O)Nc2ccc(S(C)(=O)=O)cc2)cc1C | -2.4%
NC(=O)C(NCc1cccs1)c1ccccc1 (centres undefined) | -41.5%
CCS(=O)(=O)N1Cc2ccccc2CC1C(=O)OCc1cc(C)no1 (centres undefined) | -13%
c1cnnc(N2CCCC(NCc3nc(-c4ccsc4)no3)C2)c1 (centres undefined) | 7.79%
Cc1cccc(C(=O)N2CCCN(CCCSCC#N)CC2)c1 | -150%
Cc1ccc(C(=O)N2CCCC(n3cncn3)C2)o1 (centres undefined) | 4.35%
COC(=O)c1ccc(CNC(=O)Nc2ccc(=O)n(C)c2)cc1 | -6.8%
OC1CCN(c2ccc(CNc3nc4ccccc4s3)cc2F)CC1 | 1.71%
Cc1nnc2n1CC(CNc1cnc3ccccc3n1)CC2 (centres undefined) | -41.5%
NC(=O)C1=NC2=NS(=O)(=O)c3ccccc3N2N1Cc1ccc(Cl)cc1 | 1.75%
CC(=O)N(CCc1ccccc1)CC(=O)NC(C)(C)C#N | 8.06%
CNS(=O)(=O)CCCN(C)Cc1cc(C)ccc1OC | -61%
Cc1ccccc1CN(C)CC(O)COCc1ccccc1Cl (centres undefined) | 8.49%
COc1cc(F)c(NCc2nc3ccccc3n2C)cc1OC | 26.5%

SMILES | cytotoxicity at 10 µM
CC(C)(C)c1nc(CN(Cc2cccs2)C2CCS(=O)(=O)C2)cs1 (centres undefined) | 16%
O=C(NC1CC1)N1C[C@H]2CN(Cc3cccc(F)c3)C(=O)[C@H]2C1 | -70.5%
CS(=O)(=O)N[C@H]1CN(C(=O)c2cscn2)[C@@H]2CCCO[C@H]12 | -84.6%
CC(=O)N1CCC2(CCCN(Cc3ccc(Cl)c(C(F)(F)F)c3)C2)C1 (centres undefined) | 3.22%
COCC(=O)Nc1ccccc1Sc1c(C)n[nH]c1C | -10.2%
CC(CN1CCCCCC1)NCc1cc(-c2ccco2)on1 (centres undefined) | 1.56%
COc1cc(Cc2nc3c([nH]2)CC(C)(C)CNC3=O)cc(OC)c1 | -6.27%
O=C(CSCC1CC1)N1CCCN(c2ccc(F)cc2)CC1 | -4.43%
COc1ccc(C(=O)C2CCCN(c3cc(N)ncn3)C2)c(C)c1 (centres undefined) | 5.31%
CCCc1nc(N2CCC(CCO)CC2)c2cnn(C)c2n1 | 2.28%
O=C(NCc1nnc2n1CCCC2)c1ccc(C2CCCO2)s1 (centres undefined) | 15.7%
COCC(=O)N1C[C@H]2CNC[C@@]2(C(=O)NCc2cc(C)n[nH]2)C1 | 8.29%
COc1nccnc1-c1cc(NC2CCCC2)nc2[nH]ccc12 | 1.97%
Cc1ccc2nc(C)c(C)c(C(=O)N[C@H]3COC[C@@H]3N3CCCC3)c2c1 | -45.8%
CCc1nn(C)c(Cl)c1CN1C[C@@H](NC(=O)N(C)C)[C@H](C(C)C)C1 | 11.4%
Cn1cc(-c2c(C#N)c(N)nc3c2CCc2[nH]ccc2-3)cn1 | -4.37%
Cn1ccnc1-c1ccc(NC[C@H]2CCc3ccccc3O2)nn1 | -5.71%
O=C(NCCC1CCCCO1)c1cc(COc2cncc(Cl)c2)on1 (centres undefined) | -1.73%
Cc1ccccc1N1CCCN(C(=O)CCc2cccnc2)CC1 | -9.2%
C[C@@H]1CN(Cc2nc(C(N)=O)no2)CC[C@@]1(O)C1CCOCC1 | -38.5%
Cc1cnn(CCNc2ncnc3c2CCN(CC2CCOC2)CC3)c1 (centres undefined) | -4.24%
O=C(NCCC1COc2ccccc2O1)c1ccc(N2CC(O)C2)nc1 (centres undefined) | 72.1%
Cc1cc(N(C)Cc2ncc[nH]2)nc(-c2ccccc2)n1 | 1.68%
CCC[C@H]1CN(Cc2cc(C)no2)C[C@@H]1NC(=O)C1(COC)CCC1 | 3.06%
Cc1nc(N(C)C2CCCCC2)ncc1C(C)NC(=O)c1cscn1 (centres undefined) | -134%
Cc1c[nH]c(CN(C)c2nc(C3CCCC3)nc3c2cnn3C)n1 | -7.56%
CCS(=O)(=O)N(C)c1ccc(C(=O)N2CCCC(C)C2)cc1 (centres undefined) | -15.4%

SMILES | cytotoxicity at 10 µM
COc1ccc(C2=CCN(C(=O)C3CCS(=O)(=O)C3)CC2)cc1 (centres undefined) | -7.45%
COc1cc(C)nc(N2CCN(C(=O)CN(C)C(C)C)CC2)n1 | -14.6%
COc1ccc(-c2nc(CN3CCN(CCO)CC3)co2)cc1 | -0.0868%
Cc1nc(CN(C)C2CCN(Cc3nc4ccccc4s3)C2)no1 (centres undefined) | -4.27%
O=C(c1cnccn1)N1CCN(Cc2csc(-c3ccccc3)n2)CC1 | -3.32%
Cn1ccc(C(=O)N2CCN(c3cc(C#N)ccn3)CC2)cc1=O | -14.2%
Cc1noc(C2CCN(C(=O)c3ccc(NC4CC4)nc3)CC2)n1 | -7.1%
Cn1cc(CCNC(=O)NCc2nnc3n2CCC3)cn1 | -6.08%
CN(C(=O)c1cccc2[nH]ncc12)C1CCN(c2ccccn2)CC1 | 7.31%
CCCC(=O)N(CCCN1CCOCC1)c1nc2c(C)c(C)ccc2s1 | -12.6%
c1cnc(N2CC[C@@H](N3CCOCC3)[C@@H]2Cc2ccncc2)nc1 | 2.9%
Cc1ccc(CN2CCc3c(COCC4CC4)nn(C)c3C2)s1 | 6.35%
c1cnc(N2CCC3(COCc4cnc(-c5cccnc5)nc43)C2)nc1 (centres undefined) | 2.57%
CCN1CCC2(CC1)CN(C(=O)c1cccnc1)c1ccc(Cl)cc12 | -111%
CC(C)C(=O)NC1CC2(CCN(CC(=O)N(C)C)CC2)c2ccccc21 (centres undefined) | -103%
c1ccc(CO[C@@H]2CN(Cc3nccs3)[C@@H]3COC[C@@H]32)nc1 | -104%
COCC(=O)NCc1cc(=O)n2c(n1)CN(C)CCC2 | -103%
Cc1noc(C)c1CN1CCC2(CCN(Cc3cccc(F)c3)CC2)C1 | -122%
Cc1cccc(CN2CCOC3(CCCN(CC(=O)N(C)C)C3)C2)n1 (centres undefined) | -106%
COc1ncccc1CNC1CCc2c(ccc(=O)n2C)C1 (centres undefined) | -103%
Cc1ncoc1C(=O)N1C[C@H]2CCC[C@@]2(COCc2cccnc2)C1 | 4.53%
c1cncc(N2CCOCC3(CCCN(Cc4cccs4)C3)C2)c1 (centres undefined) | 14.8%
Cc1nccc(NCc2cncc3c2CCN(S(C)(=O)=O)C3)n1 | -99.4%
CC(C)N1CCO[C@@H]2CN(C(=O)Cc3cccs3)CC[C@@H]2C1 | -120%
CC1(C)[C@@H]2CC=C(CN3CCCn4nc(CCC(=O)O)cc4C3)[C@H]1C2 | -40.2%
